Most compounds without a hit are left out; they make up all but 3.3% or so of the library.
ABCB6 inh 2 – blocks the human ABCB6 transporter | Q9NP58 | K562-ABCB6 porphyrin accumulation, flow cytometry, 1 h; stronger effect = lower value | fluorescence ratio to DMSO, % at 10 µM | 0.19% of 360,000 active;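 active = fluorescence ratio to DMSO below 75%, the collection mean minus 3 SD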;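 also: signal is porphyrin accumulated inside mitochondria; lower ratio means ABCB6 inhibition with less porphyrin fluorescence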
STAT3 act-1 – increases IL-6 driven STAT3 reporter signal. activation (% of control), % at 5.6 µM. U3A cells, IL-6 STAT3-luciferase reporter, luminescence; 100% = signal with IL-6 EC80 alone. 0.91% of 190,000 active;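 active = activation above the screen-wide mean of compound activation plus 3 SD, cut at about 130% in these data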
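Test system: human U3A cells carrying STAT3-luciferase construct; control set: IL-6-only wells as 100% reference; timing: compound pre-incubation 1 h before IL-6, then 6 h stimulation at 37 °C; also added: IL-6 stimulus at 33 ng/mL final; evaluation: % activation versus median of IL-6-stimulated wells; detection: reporter luminescence signal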
GAA850 FXN act – activators of GAA850 frataxin (FXN) promoter. HEK293 lucGAA850 FXN promoter luciferase reporter, 24 h; percent of 10 µM SAHA response. activation, % at 6 µM. 0.56% of 360,000 active. AID 540364;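 active = activation above the average of all compounds screened plus 3 SD, cutoff fixed separately per campaign, cut at about 7.5% in these data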
AHR activator – human AHR activation; AHR-responsive luciferase reporter cells, luminescence; activation, % at 5 µM; 2.5% of 320,000 active; AID 2796; in the data active = activation above about 47%
Target sequence (P35869 whole entry, looked up): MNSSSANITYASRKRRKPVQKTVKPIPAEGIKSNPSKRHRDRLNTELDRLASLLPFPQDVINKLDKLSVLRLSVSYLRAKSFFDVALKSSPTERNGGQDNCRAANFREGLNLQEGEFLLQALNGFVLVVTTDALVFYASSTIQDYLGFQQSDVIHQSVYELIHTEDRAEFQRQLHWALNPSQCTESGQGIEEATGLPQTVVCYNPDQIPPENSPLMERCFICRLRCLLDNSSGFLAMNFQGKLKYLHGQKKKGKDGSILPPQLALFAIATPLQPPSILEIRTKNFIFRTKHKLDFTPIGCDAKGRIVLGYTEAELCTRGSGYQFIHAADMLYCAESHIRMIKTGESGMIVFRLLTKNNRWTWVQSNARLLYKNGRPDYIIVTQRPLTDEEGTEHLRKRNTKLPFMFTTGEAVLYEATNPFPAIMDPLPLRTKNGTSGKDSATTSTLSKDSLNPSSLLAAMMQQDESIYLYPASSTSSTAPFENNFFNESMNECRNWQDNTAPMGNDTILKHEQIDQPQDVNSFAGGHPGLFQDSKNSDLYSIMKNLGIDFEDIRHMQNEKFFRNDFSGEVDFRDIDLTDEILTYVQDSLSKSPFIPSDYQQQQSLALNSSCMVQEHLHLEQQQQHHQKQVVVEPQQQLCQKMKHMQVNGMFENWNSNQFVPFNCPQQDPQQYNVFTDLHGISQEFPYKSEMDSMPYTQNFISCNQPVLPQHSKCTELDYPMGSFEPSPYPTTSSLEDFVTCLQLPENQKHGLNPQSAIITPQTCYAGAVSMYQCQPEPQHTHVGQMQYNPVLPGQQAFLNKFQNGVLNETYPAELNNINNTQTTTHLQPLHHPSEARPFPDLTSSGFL
STAT3 act-2 – confirmation of STAT3 signaling activators | shares compounds with STAT3 act-1 | U3A STAT3-luciferase reporter, IL-6 potentiation, luminescence; U3A cells lack STAT1; 100 means same as IL-6 alone | potentiation (% of control), % at 5.7 µM | 64% of 1,200 active;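 active = percent activation of the STAT3 luciferase reporter above a set limit taken from the earlier primary screen, cut at about 130% in these data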
NFkB act STAT3ct – activates NF-kappaB, counter-screen to STAT3 activators; human cells, NF-kappaB reporter activation; 11% of 1,200 active; AID 1309; activation (% of control), % at 5.7 µM; shares compounds with STAT3 act-1; in the data active = activation above about 120%;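 also: reporter induced by TNF-alpha stimulation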
STAT1 act – activates STAT1, counter-screen to STAT3 activators; 13% of 1,200 active; activation (% of control), % at 5.7 µM; shares compounds with STAT3 act-1; NIH 3T3 STAT1-luciferase reporter, IFN-gamma, luminescence;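 active = activation above the solvent-only control well mean plus 3 SD, set per screening run, cut at about 120% in these data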
Each line names hits and unclear results; the compound was inactive in the other large screens (follow-up assays come after a bar, where shown).

COc1ccc(C2NC(=S)N3C(c4ccc(OC)cc4)NC(=S)N23)cc1 (stereo not drawn)	none
Cc1cc(NC(=O)CCl)n(-c2nc3ccccc3s2)n1	STAT3 act-1 151.5 | STAT3 act-2 146.4 | NFkB act STAT3ct inactive | STAT1 act inactive
CC(=O)Nc1cccc(N/C=C(\C=O)c2nc3ccccc3o2)c1	STAT3 act-1 170.5, AHR activator 58.8 | STAT3 act-2 176.2 | NFkB act STAT3ct inactive | STAT1 act inactive
O=C(O)c1cccc(NS(=O)(=O)c2ccc(S(=O)(=O)N3CCOCC3)cc2)c1	none (no result: STAT3 act-1, AHR activator)
CC1=NN(C(N)=S)C(=O)C1N=Nc1ccccc1Cl (stereo not drawn)	none (no result: STAT3 act-1)
CC(Oc1ccccc1)C(=O)Nc1ccccc1O (stereo not drawn)	STAT3 act-1 137, AHR activator 49 | STAT3 act-2 inactive | NFkB act STAT3ct inactive | STAT1 act inactive
O=C(O)c1ccccc1Cc1ccc2c(c1)CCCC2	none (no result: STAT3 act-1, AHR activator)
CCOC(=O)Cc1csc(NC(=O)NC2(C(F)(F)F)Oc3cc(Cl)c(Cl)cc3O2)n1	none
CC1=C(C)C(=O)C(N2CCOCC2)=CC1=O	STAT3 act-1 143 (no result: AHR activator) | STAT3 act-2 139 | NFkB act STAT3ct inactive | STAT1 act inactive
Cc1ccc2oc(-c3cccc(NC(=S)NC(=O)/C=C/c4ccco4)c3)nc2c1	STAT3 act-1 138, AHR activator 67 | STAT3 act-2 inactive | NFkB act STAT3ct inactive | STAT1 act 123
COc1cc(SC#N)ccc1N=Cc1c(C)[nH]n(-c2ccc(Cl)cc2)c1=O	STAT3 act-1 144 | STAT3 act-2 inactive | NFkB act STAT3ct inactive | STAT1 act inactive
Cc1cccc(NC(=O)c2cn(-c3ccccc3)nc2-c2ccccc2)c1	none
Nc1n[nH]c2ccccc12	STAT3 act-1 136 | STAT3 act-2 141 | NFkB act STAT3ct inactive | STAT1 act inactive
COc1ccc(C(C)=NNS(=O)(=O)c2ccc(C)cc2)cc1OC	none (no result: STAT3 act-1, AHR activator)
FC(F)(F)c1ccc(C2Nc3cccc4cccc(c34)N2)cc1	STAT3 act-1 142 (no result: AHR activator) | STAT3 act-2 160 | NFkB act STAT3ct inactive | STAT1 act inactive
CCOC(=O)c1[nH]c2ccccc2c1NC(=S)Nc1cc(C)ccc1C	STAT3 act-1 155.0, AHR activator 60.0 | STAT3 act-2 149.8 | NFkB act STAT3ct inactive | STAT1 act inactive
Cc1ccc(OCC(=O)c2c[nH]c3ccccc23)c([N+](=O)[O-])n1	STAT3 act-1 158 | STAT3 act-2 165 | NFkB act STAT3ct inactive | STAT1 act inactive
COc1ccc(CN2CCNC(=O)C2CC(=O)NCC2CCOCC2)c(F)c1 (stereo not drawn)	none (no result: STAT3 act-1)
Cc1ccc(-c2nnc3c4ccccc4c(C)nn23)cc1S(=O)(=O)N1CCN(C)CC1	none
CC(=O)Nc1ccc(N/C=C(\C=O)c2nc3ccccc3o2)cc1	STAT3 act-1 147.2 | STAT3 act-2 150.9 | NFkB act STAT3ct inactive | STAT1 act inactive
O=C(Cc1coc2ccc3ccccc3c12)Nc1nnc(C2CC2)s1	STAT3 act-1 153, AHR activator 69 | STAT3 act-2 148 | NFkB act STAT3ct inactive | STAT1 act inactive
COc1ccc(NC(=O)c2ccccc2Cl)cc1NC(=O)CN1CCOCC1	none
COc1ccc(N2CCN(C(=O)C3CCN(C(=O)c4ccc([N+](=O)[O-])cc4)CC3)CC2)cc1	none (no result: STAT3 act-1)
COc1ccccc1-c1cc(C(=O)N/N=C/c2ccc(C)s2)c2ccccc2n1	STAT3 act-1 139 | STAT3 act-2 137 | NFkB act STAT3ct inactive | STAT1 act inactive
O=C(Nc1ccc(NC(=O)c2cccnc2Cl)cc1)c1cccc(Cl)c1	none (no result: STAT3 act-1)
O=C(CCCn1c(=O)oc2ccccc21)N1CCc2ccccc2C1	STAT3 act-1 161 | STAT3 act-2 152 | NFkB act STAT3ct inactive | STAT1 act inactive
O=C(Nn1cnc2ccccc2c1=O)c1ccc([N+](=O)[O-])cc1	none
CCN(CC)c1ccc(/C=N/NC(=S)NCc2ccccc2)cc1	none
Cc1cc(C)c(C)c(S(=O)(=O)Nc2ccc3cn[nH]c3c2)c1C	none (no result: STAT3 act-1)
Cc1nnc2c(NC3CCCC3)nc3ccccc3n12	none
COc1cc(-c2nnc(CSc3nc4ccccc4s3)o2)cc(OC)c1OC	STAT3 act-1 137 (no result: ABCB6 inh 2, GAA850 FXN act, AHR activator) | STAT3 act-2 inactive | NFkB act STAT3ct inactive | STAT1 act inactive
COC(=O)C(NC(C)=O)(Nc1ccccc1)C(=O)OC	none
CSc1ccccc1NC(=O)C1CC(c2ccccc2O)=NO1 (stereo not drawn)	STAT3 act-1 137.0 | STAT3 act-2 inactive | NFkB act STAT3ct inactive | STAT1 act inactive
COc1cccc(-c2nc(Oc3cccc(C)c3C)c3ccccc3n2)c1O	STAT3 act-1 140 | STAT3 act-2 136 | NFkB act STAT3ct inactive | STAT1 act inactive
O=C(c1ccc(F)cc1F)N1CCN(S(=O)(=O)c2ccc3c(c2)OCCO3)CC1	none (no result: STAT3 act-1)
O=C(NNc1c(Cl)cncc1Cl)c1sccc1Cl	none (no result: STAT3 act-1)
CCOC(=O)c1c(/N=C/N(C)C)sc(C(=O)OC)c1C	none
O=C(NC(=S)Nc1nc(-c2ccccc2)cs1)c1ccco1	STAT3 act-1 139 | STAT3 act-2 140 | NFkB act STAT3ct inactive | STAT1 act inactive
COc1cc(NC(=O)c2ccccc2)c(OC)cc1Cl	STAT3 act-1 150, AHR activator 69 | STAT3 act-2 143 | NFkB act STAT3ct inactive | STAT1 act inactive
COc1cccc(-c2cc3nc(-c4ccccc4)cc(=O)n3[nH]2)c1	none (no result: STAT3 act-1)
Cc1ccc(NS(=O)(=O)c2cc(C(=O)NCc3ccccn3)ccc2Cl)cc1C	none
O=C1C2=C(Nc3ccccc3SC2c2ccco2)c2ccccc21 (stereo not drawn)	STAT3 act-1 137, AHR activator 70 | STAT3 act-2 inactive | NFkB act STAT3ct inactive | STAT1 act inactive
COc1ccccc1/C=C(/CC(=O)NCc1ccc(F)cc1)c1nc2ccccc2s1	STAT3 act-1 135.9 | STAT3 act-2 inactive | NFkB act STAT3ct inactive | STAT1 act inactive
CCOc1ccccc1C(=O)Nc1cc(Cl)ccc1O	none
Cc1occc1-c1nnc(SCC(=O)c2c[nH]c3ccccc23)n1C	STAT3 act-1 144.7 | STAT3 act-2 inactive | NFkB act STAT3ct inactive | STAT1 act inactive
CCCc1cc(C(=O)Nc2cc(OC)c(Cl)cc2OC)no1	STAT3 act-1 166, AHR activator 62 | STAT3 act-2 162 | NFkB act STAT3ct inactive | STAT1 act inactive
c1ccc(-c2ncc(CSc3nncn3-c3ccccc3)s2)cc1	none
CC(C)CC(=O)NC(=S)Nc1nc(-c2ccccc2)cs1	STAT3 act-1 143.9, AHR activator 67.4 | STAT3 act-2 140.3 | NFkB act STAT3ct inactive | STAT1 act inactive
COc1ccccc1C(=O)Nc1cc2ccccc2oc1=O	STAT3 act-1 184 | STAT3 act-2 192 | NFkB act STAT3ct 135 | STAT1 act 166

Bioassay records: PubChem BioAssay, several laboratories
